# Test results reported in ChEMBL document CHEMBL1681787, “Synthesis and anti-HSV-1 activity of new 1,2,3-triazole derivatives” (Bioorg Med Chem, 2011).
# Key:
# Human alphaherpesvirus 1 [1] = test: Antiviral activity against 5 MOI Herpes simplex viruses 1 infected in vero cells after 24 hrs by viral plaque number reduction assay; assay type: functional, organism-based; details: Human alphaherpesvirus 1, Vero
# Method in brief: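 Vero cells in 6-well plates infected with HSV-1 at MOI 5 for 1 h at 37 °C, then treated with test compounds. After 24 h infected cells lysed, supernatant harvested and titred by plaque assay. IC50 = concentration inhibiting 50% of plaque formation versus untreated controls. Acyclovir positive control. Triplicate independent experiments.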
# [2] = Cytotoxicity against african green monkey Vero cells after 72 hrs by XTT assay; assay type: cell-based; details: chlorocebus sabaeus
# Method in brief: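 Vero cells (10⁴ cells/well; DMEM, 5% FBS, 37 °C, 5% CO2) exposed to a range of compound concentrations for 72 h. XTT (2.5 mg/mL final) added with PMS 32 µg/mL, 4 h incubation, absorbance read at 492 nm with 620 nm reference. CC50 obtained by linear regression of dose-response curves; acyclovir included.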
# Human alphaherpesvirus 1 [3] = test: Antiviral activity against Herpes simplex viruses 1 infected in vero cells assessed as inhibition of viral replication at 50 uM after 72 hrs by XTT assay; assay type: functional; details: Human alphaherpesvirus 1, Vero
# Method in brief: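 Vero monolayers (10⁴ cells/well) infected with HSV-1 at 100 CCID50/well for 1 h. Inoculum removed, cells washed, medium with 50 µM compound added; acyclovir 50 µM as control. After 72 h XTT/PMS added to measure protection from virus-induced cytopathic effect. Means of triplicate experiments.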
# [4] = Selectivity index, ratio of CC50 for african green monkey vero cells to IC50 for Herpes simplex viruses 1; assay type: functional
# Method in brief: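 Selectivity index computed as CC50 (XTT assay in Vero cells, 72 h) divided by IC50 (plaque number reduction against HSV-1 in Vero cells).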
IC50 (Human alphaherpesvirus 1 [1]),Compound,CC50 at 72 h [2],inhibition at 50 µM (Human alphaherpesvirus 1 [3]),Ratio CC50/IC50 [4]
1.3 µM,Cc1ccc(S(=O)(=O)NNC(=O)c2nnn(Nc3ccc(F)cc3)c2C)cc1,1270 µM,88%,974
0.99 µM,Nc1nc2c(ncn2COCCO)c(=O)[nH]1 [ACYCLOVIR],860 µM,95%,869
37 µM,COc1ccc(S(=O)(=O)NNC(=O)c2nnn(Nc3ccc(Br)cc3)c2C)cc1,971 µM,77%,26

# Second part, the compound before the results:
Compound,IC50 (Human alphaherpesvirus 1 [1]),CC50 at 72 h [2],inhibition at 50 µM (Human alphaherpesvirus 1 [3]),Ratio CC50/IC50 [4]
Cc1c(C(=O)NNS(=O)(=O)c2ccccc2)nnn1Nc1ccccc1,19 µM,1510 µM,79%,80
Cc1c(C(=O)NNS(=O)(=O)c2ccccc2)nnn1Nc1ccc(Cl)cc1,,,57%,
Cc1c(C(=O)NNS(=O)(=O)c2ccccc2)nnn1Nc1ccc(Br)cc1,,,31%,
Cc1ccc(S(=O)(=O)NNC(=O)c2nnn(Nc3ccccc3)c2C)cc1,,,37%,
Cc1ccc(S(=O)(=O)NNC(=O)c2nnn(Nc3ccc(Br)cc3)c2C)cc1,,,69%,
Cc1c(C(=O)NNS(=O)(=O)c2ccccc2)nnn1Nc1cc(Cl)ccc1Cl,1.26 µM,1170 µM,71%,932
COc1ccc(S(=O)(=O)NNC(=O)c2nnn(Nc3ccccc3)c2C)cc1,,,54%,
